Measurements collected from several papers.
Compare with care: the assays were run in different laboratories.
CDK14: Cyclin-dependent kinase 14 (CDK14, Homo sapiens, UniProt O94921)
CDK14 with cyclin Y: Cyclin-dependent kinase 14, with cyclin Y (CDK14, Homo sapiens, UniProt O94921)

CC#CC(=O)N1CCC[C@H]1c1nc(-c2ccc(C(=O)Nc3ccccn3)cc2)c2c(N)nccn12
inhibition (CDK14; enzyme activity, inhibitor; 1 µM): 4%

CC(C)S(=O)(=O)c1ccc2nccc(Nc3ccc4sc(C5CCCC5)nc4c3)c2c1
activity vs control (CDK14 with cyclin Y; enzyme activity, inhibitor; 1 µM): 110%

CN1CCN(C(=O)c2ccc(NC(=O)Nc3ccc(N(C)c4ccnc(Nc5ccc(CS(C)(=O)=O)cc5)n4)cc3)cc2)CC1
remaining binding (CDK14; binding, competition with immobilised ligand; 1 µM): 81%

COc1ccc2oc(-c3ccc4nc(N)oc4c3)c/c(=N\c3ccccc3NC(=O)CCN)c2c1
remaining binding (CDK14 with cyclin Y; binding; 1 µM): 100%

CO[C@@H]1[C@H](N(C)C(=O)c2ccccc2)C[C@H]2O[C@]1(C)n1c3ccccc3c3c4c(c5c6ccccc6n2c5c31)C(=O)NC4
inhibition (CDK14; enzyme activity, inhibitor; 1 µM): 0%

Cc1ccc(NC(=O)c2ccnc(C(F)(F)F)c2)cc1-c1cc(OCCO)nc(N2CCOCC2)c1
remaining binding (CDK14; binding, competition with immobilised ligand; 1 µM): 100%

CCCCC(=O)Nc1ccc(-c2ccc3ncn(CCC)c(=O)c3c2)cn1
remaining binding (CDK14; binding, competition with immobilised ligand; 0.5 µM): 100%

C1=C/COCc2cc(ccc2OCCN2CCCC2)Nc2nccc(n2)-c2cccc(c2)COC/1
remaining signal (CDK14; cell-free assay; 0.1 µM): 87%
